“And” between values parts separate entries of the source, which are not always exact repeats. Identical values can stand only once.
Tested on: HEK-293T
Assay: Multiplex assay against HEK293T
Format: toxicity, cell-based
Details: human, number of replicates 2
Procedure, shortened: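 At seeding, live cells were stained with Hoechst33342, BioTracker Green Microtubule Cytoskeleton Dye, MitoTracker Red and Annexin V Alexa Fluor 680. After compound addition they were imaged on a CQ1 microscope at 37°C and 5% CO2, and CellPathfinder machine-learning gating sorted them into Hoechst high-intensity objects or normal cells, with normal cells further split into healthy, pyknosed or fragmented nuclei and pyknosed cells into mitotic or apoptotic. Tubulin, mitochondrial-mass and membrane-permeability phenotypes are given as per cents of cells with healthy nuclei.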

[1] = 12 h, 1 µM, compound concentration 1 uM
[2] = 12 h, 10 µM, compound concentration 10 uM
[3] = 24 h, 1 µM, compound concentration 1 uM
[4] = 24 h, 10 µM, compound concentration 10 uM
[5] = 48 h, 1 µM, compound concentration 1 uM
[6] = 48 h, 10 µM, compound concentration 10 uM

CN1CCCN(C(=O)c2cccc(-c3ccc(/C=C4/C(=O)Nc5ccc(Cl)cc54)o3)c2)CC1
Population Apoptotic (%) [1]: 58% and 72% | Population Fragmented Nuclei (%) [1]: 4% | Population Healthy Nuclei (%) [1]: 88% and 86% | Population Hoechst High Intensity Objects (%) [1]: 6% | Population Membrane Permeable-Phenotype (%) [1]: 3% and 2% | Population Mitochondria Different-Phenotype (%) [1]: 8% and 12% | Population Mitotic Cells (%) [1]: 41% and 27% | Population Normal (%) [1]: 93% | Population Pyknosed Nuclei (%) [1]: 6% and 9% | Population Tubulin-Different-Phenotype (%) [1]: 60% and 45% | Total Cell Count [1]: 923 and 535 | Population Apoptotic (%) [2]: 67% and 62% | Population Fragmented Nuclei (%) [2]: 2% and 1% | Population Healthy Nuclei (%) [2]: 86% and 92% | Population Hoechst High Intensity Objects (%) [2]: 5% and 6% | Population Membrane Permeable-Phenotype (%) [2]: 7% and 4% | Population Mitochondria Different-Phenotype (%) [2]: 38% and 32% | Population Mitotic Cells (%) [2]: 32% and 37% | Population Normal (%) [2]: 94% and 93% | Population Pyknosed Nuclei (%) [2]: 11% and 6% | Population Tubulin-Different-Phenotype (%) [2]: 94% and 96% | Total Cell Count [2]: 365 and 416 | Population Apoptotic (%) [3]: 57% and 72% | Population Fragmented Nuclei (%) [3]: 7% and 6% | Population Healthy Nuclei (%) [3]: 86% and 85% | Population Hoechst High Intensity Objects (%) [3]: 9% | Population Membrane Permeable-Phenotype (%) [3]: 2% and 1% | Population Mitochondria Different-Phenotype (%) [3]: 1% and 3% | Population Mitotic Cells (%) [3]: 42% and 27% | Population Normal (%) [3]: 90% | Population Pyknosed Nuclei (%) [3]: 6% and 8% | Population Tubulin-Different-Phenotype (%) [3]: 18% and 20% | Total Cell Count [3]: 1009 and 610 | Population Apoptotic (%) [4]: 64% and 56% | Population Fragmented Nuclei (%) [4]: 4% and 2% | Population Healthy Nuclei (%) [4]: 79% and 90% | Population Hoechst High Intensity Objects (%) [4]: 2% and 4% | Population Membrane Permeable-Phenotype (%) [4]: 7% and 8% | Population Mitochondria Different-Phenotype (%) [4]: 34% and 29% | Population Mitotic Cells (%) [4]: 35% and 43% | Population Normal (%) [4]: 97% and 95% | Population Pyknosed Nuclei (%) [4]: 16% and 7% | Population Tubulin-Different-Phenotype (%) [4]: 84% and 87% | Total Cell Count [4]: 402 and 421 | Population Apoptotic (%) [5]: 43% and 64% | Population Fragmented Nuclei (%) [5]: 16% and 12% | Population Healthy Nuclei (%) [5]: 81% and 84% | Population Hoechst High Intensity Objects (%) [5]: 6% and 5% | Population Membrane Permeable-Phenotype (%) [5]: 0% | Population Mitochondria Different-Phenotype (%) [5]: 1% and 4% | Population Mitotic Cells (%) [5]: 56% and 35% | Population Normal (%) [5]: 93% and 94% | Population Pyknosed Nuclei (%) [5]: 2% | Population Tubulin-Different-Phenotype (%) [5]: 14% and 15% | Total Cell Count [5]: 1019 and 606 | Population Apoptotic (%) [6]: 60% and 55% | Population Fragmented Nuclei (%) [6]: 6% | Population Healthy Nuclei (%) [6]: 46% and 55% | Population Hoechst High Intensity Objects (%) [6]: 7% and 3% | Population Membrane Permeable-Phenotype (%) [6]: 3% and 2% | Population Mitochondria Different-Phenotype (%) [6]: 50% and 38% | Population Mitotic Cells (%) [6]: 39% and 44% | Population Normal (%) [6]: 92% and 96% | Population Pyknosed Nuclei (%) [6]: 47% and 38% | Population Tubulin-Different-Phenotype (%) [6]: 77% and 76% | Total Cell Count [6]: 403 and 446

— ChEMBL document CHEMBL5303300, “EUbOPEN Chemogenomics Library - Multiplex” (2023)
